Measured values from ChEMBL document CHEMBL4368928, “New hybrid trifluoromethylquinolines as antiplasmodium agents” (Bioorg Med Chem, 2019).

Assays:
[1] = Selectivity index, ratio of EC50 for African green monkey BGM cells to IC50 for chloroquine-resistant mefloquine-sensitive Plasmodium falciparum W2 ring stage form infected in human erythrocytes; assay type: toxicity, cell-based; settings: read-out: Selectivity Index
Method in brief: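 SI = BGM EC50 / W2 IC50. BGM cells seeded at 5 × 10^3/well, adhered 18 h, exposed 24 h at 37 °C, 5% CO2 to 200–25 µg/mL (20 mg/mL DMSO stock). MTT added 3 h, formazan in DMSO, OD 570/630 nm; viability as % untreated. W2 IC50 from HRPII ELISA on synchronized rings.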

Plasmodium falciparum = test: Antimalarial activity against chloroquine-resistant and mefloquine-sensitive Plasmodium falciparum W2 ring stage form infected in human erythrocytes by spectrophotometric analysis; assay type: functional, organism-based
Method in brief: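 W2 clone grown in A+ human erythrocytes in RPMI 1640 with 1% Albumax II. Sorbitol-synchronized rings at 1.5% hematocrit and 0.05% parasitemia; compounds from 10 mg/mL DMSO stock, final 0.02% DMSO; triplicate per dose. Growth read by anti-HRPII ELISA (TMB, A450) versus drug-free cultures; IC50 from sigmoid dose-response fits.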

[2] = Cytotoxicity in African green monkey BGM cells assessed as reduction in cell viability incubated for 24 hrs by MTT assay; assay type: cell-based; settings: Chlorocebus aethiops
Method in brief: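 BGM monkey kidney cells kept in RPMI 1640 with 10% heat-inactivated fetal serum at 37 °C, 5% CO2. Seeded at 5 × 10^3 cells/well and allowed to adhere 18 h. Exposed 24 h to 200–25 μg/mL from a 20 mg/mL DMSO stock. MTT added for 3 h, formazan dissolved in DMSO, OD read at 570/630 nm. Viability as % of untreated control; EC50 derived from this.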

Plasmodium berghei [3] = test: Antimalarial activity against Plasmodium berghei NK65 infected in mouse assessed as parasite survival at 50 mg/kg, po administered daily for 3 consecutive days (reference value: 13+/- 3 days); assay type: functional
Method in brief: (§1)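 P. berghei NK65 (weekly blood passage); mice infected i.p. with 1 × 10^5 infected erythrocytes, grouped five per cage about 24 h later. Dosed orally once daily for three days in 3% DMSO/RPMI: test compounds at 50 mg/kg, CQ and MQ at 20 mg/kg, vehicle controls. Tail-blood Giemsa thin smears on days 5, 7 and 9; survival recorded in days.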

Plasmodium berghei [4] = test: Antimalarial activity against Plasmodium berghei NK65 infected in mouse assessed as reduction in parasite growth at 50 mg/kg, po administered daily for 3 consecutive days and measured on day 9 post parasite inoculation relative to control; assay type: functional; design: scale not given: the % may be the effect or the level left
Method in brief: (§2)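 Suppressive test: mice inoculated i.p. with 1 × 10^5 P. berghei NK65-infected erythrocytes, randomized about 24 h later to groups of five. Dosed orally once daily for three consecutive days, freshly diluted in 3% DMSO in RPMI; vehicle controls included. Parasitemia was read on days 5, 7 and 9 from Giemsa-stained, methanol-fixed tail-blood thin smears at 1000X. Inhibition is given relative to untreated mice, taken as 100% growth.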

Plasmodium berghei [5] = test: Antimalarial activity against Plasmodium berghei NK65 infected in mouse assessed as reduction in parasite growth at 50 mg/kg, po administered daily for 3 consecutive days and measured on day 5 post parasite inoculation relative to control; assay type: functional; design: scale not given: the % may be the effect or the level left; method in brief: as §2
Plasmodium berghei [6] = test: Antimalarial activity against Plasmodium berghei NK65 infected in mouse assessed as reduction in parasite growth at 50 mg/kg, po administered daily for 3 consecutive days and measured on day 7 post parasite inoculation relative to control; assay type: functional; design: scale not given: the % may be the effect or the level left; method in brief: as §2
Plasmodium berghei [7] = test: Antimalarial activity against Plasmodium berghei NK65 infected in mouse assessed as parasite survival at 20 mg/kg, po administered daily for 3 consecutive days (reference value: 13+/- 3 days); assay type: functional; method in brief: as §1
Plasmodium berghei [8] = test: Antimalarial activity against Plasmodium berghei NK65 infected in mouse assessed as reduction in parasite growth at 20 mg/kg, po administered daily for 3 consecutive days and measured on day 5 post parasite inoculation relative to control; assay type: functional; design: scale not given: the % may be the effect or the level left; method in brief: as §2
Plasmodium berghei [9] = test: Antimalarial activity against Plasmodium berghei NK65 infected in mouse assessed as reduction in parasite growth at 20 mg/kg, po administered daily for 3 consecutive days and measured on day 9 post parasite inoculation relative to control; assay type: functional; design: scale not given: the % may be the effect or the level left; method in brief: as §2
Plasmodium berghei [10] = test: Antimalarial activity against Plasmodium berghei NK65 infected in mouse assessed as reduction in parasite growth at 20 mg/kg, po administered daily for 3 consecutive days and measured on day 7 post parasite inoculation relative to control; assay type: functional; design: scale not given: the % may be the effect or the level left; method in brief: as §2

## FC(F)(F)c1cc(Nc2ccccc2C(F)(F)F)c2cccc(C(F)(F)F)c2n1
[1]
  selectivity ratio: < 0.57
Plasmodium falciparum
  IC50: 33 µM
[2]
  EC50: < 18.9 µM

## FC(F)(F)c1cc(Nc2ccc3ccccc3c2)c2cccc(C(F)(F)F)c2n1
[1]
  selectivity ratio: 1.2
Plasmodium falciparum
  IC50: 9.6 µM
[2]
  EC50: 12.3 µM

## FC(F)(F)c1cc(Nc2ccncc2)c2cccc(C(F)(F)F)c2n1
[1]
  selectivity ratio: > 66.7
Plasmodium falciparum
  IC50: 8.4 µM
[2]
  EC50: > 560 µM
Plasmodium berghei [3]
  Survival: 15 days
Plasmodium berghei [4]
  Activity: 11%
Plasmodium berghei [5]
  Activity: 25%
Plasmodium berghei [6]
  Activity: 42%

## Cc1nnc(Nc2cc(C(F)(F)F)nc3c(C(F)(F)F)cccc23)s1
[1]
  selectivity ratio: 0.8
Plasmodium falciparum
  IC50: 1.8 µM
[2]
  EC50: 1.5 µM

## Oc1ccc(Nc2cc(C(F)(F)F)nc3c(C(F)(F)F)cccc23)cc1
[1]
  selectivity ratio: < 27.9
Plasmodium falciparum
  IC50: 24.1 µM
[2]
  EC50: 672 µM

## FC(F)(F)c1cc(Nc2ccccn2)c2cccc(C(F)(F)F)c2n1
[1]
  selectivity ratio: < 2.29
Plasmodium falciparum
  IC50: 19.6 µM
[2]
  EC50: < 44.8 µM

## FC(F)(F)c1cc(N2CCOCC2)c2cccc(C(F)(F)F)c2n1
[1]
  selectivity ratio: < 11.7
Plasmodium falciparum
  IC50: > 143 µM
[2]
  EC50: 1680 µM

## Fc1ccc(Nc2cc(C(F)(F)F)nc3c(C(F)(F)F)cccc23)cc1
[1]
  selectivity ratio: < 2.67
Plasmodium falciparum
  IC50: 16 µM
[2]
  EC50: < 42.8 µM

## FC(F)(F)c1cc(Nc2ccccc2)c2cccc(C(F)(F)F)c2n1
[1]
  selectivity ratio: < 0.83
Plasmodium falciparum
  IC50: 28 µM
[2]
  EC50: < 22.5 µM

## FC(F)(F)c1cc(Nc2ncccn2)c2cccc(C(F)(F)F)c2n1
[1]
  selectivity ratio: > 66.5
Plasmodium falciparum
  IC50: 8.4 µM
[2]
  EC50: > 559 µM
Plasmodium berghei [3]
  Survival: 13 days
Plasmodium berghei [4]
  Activity: 31%
Plasmodium berghei [5]
  Activity: 61%
Plasmodium berghei [6]
  Activity: 35%

## FC(F)(F)c1cc(NC2CCCCC2)c2cccc(C(F)(F)F)c2n1
[1]
  selectivity ratio: 11.5
Plasmodium falciparum
  IC50: 11 µM
[2]
  EC50: 127 µM

## FC(F)(F)c1cc(N2CCNCC2)c2cccc(C(F)(F)F)c2n1
[1]
  selectivity ratio: 0.5
Plasmodium falciparum
  IC50: 31.5 µM
[2]
  EC50: 17.2 µM

## Cc1nnc(Nc2cc(C(F)(F)F)nc3c(C(F)(F)F)cccc23)[nH]1
[1]
  selectivity ratio: 132
Plasmodium falciparum
  IC50: 0.083 µM
[2]
  EC50: 11 µM
Plasmodium berghei [3]
  Survival: 19 days
Plasmodium berghei [4]
  Activity: 23%
Plasmodium berghei [5]
  Activity: 66%
Plasmodium berghei [6]
  Activity: 30%

## Clc1ccc2c(Nc3ccncc3)ccnc2c1
[1]
  selectivity ratio: 67
Plasmodium falciparum
  IC50: 11.7 µM
[2]
  EC50: 784 µM

## FC(F)(F)c1cc(Nc2nnc[nH]2)c2cccc(C(F)(F)F)c2n1
[1]
  selectivity ratio: < 8
Plasmodium falciparum
  IC50: 2.9 µM
[2]
  EC50: < 23.1 µM

## COc1ccc(Nc2cc(C(F)(F)F)nc3c(C(F)(F)F)cccc23)cc1OC
[1]
  selectivity ratio: 27
Plasmodium falciparum
  IC50: 4.8 µM
[2]
  EC50: 130 µM

## FC(F)(F)c1cc(Nc2nnc(C(F)(F)F)[nH]2)c2cccc(C(F)(F)F)c2n1
[1]
  selectivity ratio: 7.3
Plasmodium falciparum
  IC50: 11.5 µM
[2]
  EC50: 84.2 µM

## O[C@@H](c1cc(C(F)(F)F)nc2c(C(F)(F)F)cccc12)[C@H]1CCCCN1 (relative stereo) [(S,R)-MEFLOQUINE]
[1]
  selectivity ratio: 789
Plasmodium berghei [7]
  Survival: >30 days
Plasmodium falciparum
  IC50: 0.019 µM
Plasmodium berghei [8]
  Activity: 98%
Plasmodium berghei [9]
  Activity: 99%
[2]
  EC50: 15 µM
Plasmodium berghei [10]
  Activity: 98%

## CCN(CC)CCCC(C)Nc1ccnc2cc(Cl)ccc12 (stereo not given) [CHLOROQUINE]
Plasmodium berghei [7]
  Survival: 24 days
Plasmodium berghei [8]
  Activity: 99%
Plasmodium berghei [9]
  Activity: 84%
[2]
  EC50: 907 µM
Plasmodium berghei [10]
  Activity: 99%
